# Results from ChEMBL document CHEMBL1123888, “Aldosterone antagonists. 2. Synthesis and biological activities of 11,12-dehydropregnane derivatives” (J Med Chem, 1987).
# Active and inactive are the calls of the source. No cut-off for these calls is given here.
# Experiments:
# [1] = target: T1, Mineralocorticoid receptor (Rattus norvegicus) (UniProt P22199); experiment: Relative binding affinity against Mineralocorticoid Receptor in Male Sprague-Dawley rats
# T1 sequence (whole entry): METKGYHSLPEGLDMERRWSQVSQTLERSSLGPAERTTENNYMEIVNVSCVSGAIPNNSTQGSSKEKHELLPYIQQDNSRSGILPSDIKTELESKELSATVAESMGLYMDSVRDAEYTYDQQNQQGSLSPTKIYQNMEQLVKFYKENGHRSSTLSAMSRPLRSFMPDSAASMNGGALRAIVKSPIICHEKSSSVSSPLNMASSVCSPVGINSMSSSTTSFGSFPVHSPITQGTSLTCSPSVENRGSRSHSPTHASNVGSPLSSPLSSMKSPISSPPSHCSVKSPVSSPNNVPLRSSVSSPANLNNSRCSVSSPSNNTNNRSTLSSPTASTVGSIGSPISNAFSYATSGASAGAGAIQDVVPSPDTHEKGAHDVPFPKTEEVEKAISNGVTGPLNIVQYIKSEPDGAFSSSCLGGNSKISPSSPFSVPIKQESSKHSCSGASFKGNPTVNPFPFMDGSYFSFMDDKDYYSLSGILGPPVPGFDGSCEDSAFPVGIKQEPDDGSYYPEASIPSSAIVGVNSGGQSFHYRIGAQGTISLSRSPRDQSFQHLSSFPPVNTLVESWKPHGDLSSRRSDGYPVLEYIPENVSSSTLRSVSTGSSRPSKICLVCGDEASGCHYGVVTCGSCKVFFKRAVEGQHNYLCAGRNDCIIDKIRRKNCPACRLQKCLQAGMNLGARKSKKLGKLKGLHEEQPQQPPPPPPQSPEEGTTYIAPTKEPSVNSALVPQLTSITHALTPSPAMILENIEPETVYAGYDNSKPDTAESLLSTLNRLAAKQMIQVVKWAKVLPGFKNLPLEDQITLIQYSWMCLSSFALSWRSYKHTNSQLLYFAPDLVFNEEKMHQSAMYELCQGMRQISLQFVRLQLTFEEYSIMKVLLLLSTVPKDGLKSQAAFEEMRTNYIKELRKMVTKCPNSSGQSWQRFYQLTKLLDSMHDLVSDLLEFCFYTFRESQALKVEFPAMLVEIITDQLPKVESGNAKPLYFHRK
# Procedure, shortened: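 Renal cytosol from male Sprague-Dawley rats (4-8 weeks) adrenalectomized bilaterally 1 or 2 days earlier. Incubated with various competitor concentrations and about 1 nM [3H]aldosterone, for 42-48 h at 0 °C or 100-120 min at 25 °C. Charcoal (DCC) separation of bound and free.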
# [2] = target: T1, Mineralocorticoid receptor (Rattus norvegicus); experiment: In vivo relative Mineralocorticoid activity in Male Sprague-Dawley rats; type: functional, organism-based
# [3] = target: T1, Mineralocorticoid receptor (Rattus norvegicus); experiment: Relative binding affinity to the rat mineralocorticoid receptor determined in rat renal cytosol using [3]Ald as ligand
# Procedure, shortened: (§1)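 Renal cytosol came from male Sprague-Dawley rats (4-8 weeks) adrenalectomized bilaterally 1 or 2 days earlier. It was incubated with various competitor concentrations and about 1 nM [3H]Ald for 42-48 h at 0 °C or 100-120 min at 25 °C. Bound and free steroid were separated by DCC.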
# Rattus norvegicus = species: Rattus norvegicus; experiment: Displacement of [3H]promegestone from progestin receptor of rat uterine cytosol at 0 degree Centigrade
# Procedure, shortened: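 Uteri from estradiol-primed rats supplied the cytosol. It was incubated with various competitor concentrations and about 1 nM [3H]promegestone for 16-20 h at 0 °C. Bound and free steroid were separated by DCC. RBA (progesterone = 100%) = 100 × ratio of the 50%-inhibition concentrations of standard and competitor.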
# [4] = target: T1, Mineralocorticoid receptor (Rattus norvegicus); experiment: Antagonist activity against Mineralocorticoid receptor was determined after subcutaneous administration in Male Sprague Dawley rats; type: functional, organism-based
# Procedure, shortened: (§2)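 Male rats were bilaterally adrenalectomized (bioassay modified from Kagawa). Ald (1 µg/kg) was given sc, immediately followed by test compound in sesame oil sc or orally. Urine was collected from 2 to 6 h after steroid. Potency came from the urinary Na/K ratio of sample versus control, with 95% confidence limits.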
# [5] = target: T1, Mineralocorticoid receptor (Rattus norvegicus); experiment: Relative potency compared to Aldosterone; Range is 177-1340; type: functional
# [6] = target: T1, Mineralocorticoid receptor (Rattus norvegicus); experiment: Relative binding affinity against mineralocorticoid receptor determined in rat renal cytosol using [3]Ald as ligand; procedure, shortened: as §1
# [7] = target: T1, Mineralocorticoid receptor (Rattus norvegicus); experiment: Agonist activity against Mineralocorticoid receptor was determined after subcutaneous administration in Male Sprague Dawley rats; (+) =positive; type: functional, organism-based; conditions: filed as agonist
# [8] = target: T1, Mineralocorticoid receptor (Rattus norvegicus); experiment: Relative potency ompared to Aldosterone;Range 4-187; type: functional
# [9] = target: T1, Mineralocorticoid receptor (Rattus norvegicus); experiment: Agonist activity against Mineralocorticoid receptor after subcutaneous administration in Male Sprague Dawley rats; (+) =positive; type: functional, organism-based; conditions: filed as agonist
# [10] = target: T1, Mineralocorticoid receptor (Rattus norvegicus); experiment: Antagonist activity against Mineralocorticoid receptor after subcutaneous administration in Male Sprague Dawley rats; (-) = negative; type: functional, organism-based; procedure, shortened: as §2
# [11] = target: T1, Mineralocorticoid receptor (Rattus norvegicus); experiment: Antagonist activity against Mineralocorticoid receptor after subcutaneous administration in Male Sprague Dawley rats; (+) =positive; type: functional, organism-based; conditions: filed as antagonist; procedure, shortened: as §2
# [12] = target: T1, Mineralocorticoid receptor (Rattus norvegicus); experiment: Relative anti-mineralocorticoid potency compared to Spironolactone after oral administration; type: functional, organism-based; procedure, shortened: as §2
# [13] = target: T1, Mineralocorticoid receptor (Rattus norvegicus); experiment: Antagonist activity against Mineralocorticoid receptor after po administration in Male Sprague Dawley rats; (-) = negative; type: functional, organism-based; procedure, shortened: as §2
# [14] = target: T1, Mineralocorticoid receptor (Rattus norvegicus); experiment: Antagonist activity against Mineralocorticoid receptor after oral administration in Male Sprague Dawley rats; (-) = negative; type: functional, organism-based; procedure, shortened: as §2
# [15] = target: T2, Androgen receptor (Rattus norvegicus) (UniProt P15207); experiment: Relative anti-androgenic activity as suppressive effect on weight increase of ventral prostate in castrated immature rats given testosterone propionate; type: functional; conditions: Prostate gland
# T2 sequence (whole entry): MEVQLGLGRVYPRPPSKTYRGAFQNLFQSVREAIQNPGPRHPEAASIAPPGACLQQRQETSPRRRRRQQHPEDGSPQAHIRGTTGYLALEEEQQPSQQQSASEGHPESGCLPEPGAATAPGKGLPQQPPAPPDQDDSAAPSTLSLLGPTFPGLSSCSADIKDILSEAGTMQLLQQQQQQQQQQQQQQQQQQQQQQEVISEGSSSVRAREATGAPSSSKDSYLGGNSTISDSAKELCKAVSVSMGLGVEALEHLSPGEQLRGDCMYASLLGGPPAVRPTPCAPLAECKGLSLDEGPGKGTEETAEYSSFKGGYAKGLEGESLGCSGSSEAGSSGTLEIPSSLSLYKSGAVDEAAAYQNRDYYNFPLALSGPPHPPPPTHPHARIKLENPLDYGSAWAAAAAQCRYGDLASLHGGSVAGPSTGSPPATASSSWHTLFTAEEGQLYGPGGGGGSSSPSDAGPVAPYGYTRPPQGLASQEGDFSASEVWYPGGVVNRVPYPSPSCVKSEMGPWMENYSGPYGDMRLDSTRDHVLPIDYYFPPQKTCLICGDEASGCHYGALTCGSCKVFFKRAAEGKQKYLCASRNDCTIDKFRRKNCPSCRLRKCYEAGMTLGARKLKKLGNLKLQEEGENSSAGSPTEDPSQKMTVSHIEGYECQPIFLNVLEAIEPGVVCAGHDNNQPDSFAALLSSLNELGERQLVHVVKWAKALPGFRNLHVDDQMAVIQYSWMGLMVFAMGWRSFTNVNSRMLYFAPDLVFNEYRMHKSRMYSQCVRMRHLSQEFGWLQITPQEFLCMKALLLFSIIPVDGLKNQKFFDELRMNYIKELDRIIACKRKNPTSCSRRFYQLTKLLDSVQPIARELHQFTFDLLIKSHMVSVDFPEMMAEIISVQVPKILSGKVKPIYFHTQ
# Procedure, shortened: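 Male Sprague-Dawley rats (3 weeks old) were castrated 3 days earlier. […] Suppression of accessory sex organ weight gain gave relative antiandrogenic activity.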
# [16] = target: T1, Mineralocorticoid receptor (Rattus norvegicus); experiment: Relative potency against mineralocorticoid receptor; type: functional; procedure, shortened: as §2
# [17] = target: T1, Mineralocorticoid receptor (Rattus norvegicus); experiment: Antagonist activity against Mineralocorticoid receptor after po administration in Male Sprague Dawley rats; (+) =positive; type: functional, organism-based; conditions: filed as antagonist; procedure, shortened: as §2
# [18] = target: T3, Progesterone receptor (Rattus norvegicus) (UniProt Q63449); experiment: Relative binding affinity against progesterone receptor determined in rat […] cytosol using [3H]DHT as ligand
# T3 sequence (whole entry): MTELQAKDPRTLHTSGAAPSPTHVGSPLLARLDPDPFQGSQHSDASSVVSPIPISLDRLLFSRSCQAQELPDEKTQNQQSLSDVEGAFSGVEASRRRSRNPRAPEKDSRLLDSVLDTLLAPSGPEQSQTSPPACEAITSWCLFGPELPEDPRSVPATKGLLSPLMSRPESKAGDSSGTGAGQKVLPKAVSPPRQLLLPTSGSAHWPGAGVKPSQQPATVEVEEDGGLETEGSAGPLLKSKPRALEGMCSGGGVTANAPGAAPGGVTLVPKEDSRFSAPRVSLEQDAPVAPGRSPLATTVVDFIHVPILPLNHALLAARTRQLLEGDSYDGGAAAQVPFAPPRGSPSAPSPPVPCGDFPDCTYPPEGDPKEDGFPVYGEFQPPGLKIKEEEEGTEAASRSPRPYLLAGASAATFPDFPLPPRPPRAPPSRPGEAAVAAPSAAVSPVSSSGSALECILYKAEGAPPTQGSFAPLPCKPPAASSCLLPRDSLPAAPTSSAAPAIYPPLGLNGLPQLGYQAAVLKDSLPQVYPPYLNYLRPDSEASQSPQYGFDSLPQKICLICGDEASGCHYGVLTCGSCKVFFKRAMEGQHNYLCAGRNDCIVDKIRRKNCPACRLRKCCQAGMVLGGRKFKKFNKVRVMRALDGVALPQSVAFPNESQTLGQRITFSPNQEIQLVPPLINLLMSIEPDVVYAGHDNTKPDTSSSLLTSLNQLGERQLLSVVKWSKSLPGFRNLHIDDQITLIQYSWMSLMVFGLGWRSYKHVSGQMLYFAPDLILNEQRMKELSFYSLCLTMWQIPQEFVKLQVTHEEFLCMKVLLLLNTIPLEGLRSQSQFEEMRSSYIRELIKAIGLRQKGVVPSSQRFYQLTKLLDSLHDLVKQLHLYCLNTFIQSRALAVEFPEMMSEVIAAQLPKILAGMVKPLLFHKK
# [19] = target: T1, Mineralocorticoid receptor (Rattus norvegicus); experiment: Relative potency compared to Aldosterone;Range is 1.2-1.6; type: functional
# [20] = target: T1, Mineralocorticoid receptor (Rattus norvegicus); experiment: Relative binding affinity against Mineralocorticoid receptor in Male Sprague-Dawley rats; procedure, shortened: as §1
structure (smiles),measurement,setting,value
C[C@]12CC[C@H]3[C@@H](CCC4=CC(=O)CC[C@@]43C)[C@@H]1CC[C@@H]2C(=O)CO,RBA,[1],58%
same,Relative activity,[2],1
CC12CCC(=O)C=C1CCC1C2C=CC2(C)C1CC[C@@]21CCC(=O)O1 (stereo partly drawn),RBA,[3],440%
same,RBA,Rattus norvegicus,53%
same,Activity,[4],inactive
same,Relative potency,[5],177
same,RBA,[6],570%
same,Activity,[7],Agonist
CC12C=CC(=O)C=C1C1CC1C1C2C=CC2(C)C1CC[C@@]21CCC(=O)O1 (stereo partly drawn),Relative potency,[8],4
same,RBA,[3],300%
same,Activity,[9],Agonist
same,RBA,Rattus norvegicus,11%
same,Activity,[10],inactive
same,RBA,[6],320%
CC12CCC(=O)C=C1C=CC1C2C=CC2(C)C1CC[C@@]21CCC(=O)O1 (stereo partly drawn),RBA,[3],64%
same,Activity,[11],Antagonist
same,Relative potency,[12],2
same,Activity,[13],inactive
same,Activity,[14],inactive
same,RBA,Rattus norvegicus,4.7%
same,RBA,[6],70%
same,Activity,[15],1
C[C@]12CCC(=O)C=C1CC[C@@H]1[C@@H]2[C@@H](O)C[C@]2(C=O)[C@@H](C(=O)CO)CC[C@@H]12,Relative activity,[2],30
same,Relative potency,[16],1
CC12C=CC(=O)C=C1C1CC1C1C2C=CC2(C)C1C1CC1[C@@]21CCC(=O)O1 (stereo partly drawn),Activity,[17],Antagonist
same,RBA,[3],480%
same,RBA,[18],150%
same,Activity,[14],inactive
same,Activity,[4],inactive
same,RBA,[6],250%
same,Relative potency,[19],1.2
C[C@]12CC[C@@H]3C4CCC(=O)C=C4CC[C@H]3[C@@H]1CC[C@@H]2C(=O)CO (stereo partly drawn),Relative activity,[2],1.5
same,relative binding affinity (RBA),[20],170
